Test results: ChEMBL document CHEMBL1134486, “Synthesis and biological evaluation of purine-containing butenolides” (J Med Chem, 2001)

Key:
[1] = compound: COC1=C(OC)C(O)(CCn2cnc3c(N)ncnc32)OC1=O; test: (§1) Rate of deamination in the presence of calf mucosal adenosine deaminase (ADA)
In short: (§2)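 Deamination rates followed with calf mucosal ADA (EC 3.5.4.4) in buffer solutions; Km and Vmax relative to adenosine as substrate; inhibition (Ki) assessed with adenosine as substrate.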

[2] = compound: COC1=C(OC)/C(=C/Cn2cnc3c(N)ncnc32)OC1=O; test: as §1; in short: as §2

B1: Adenosine deaminase (Bos taurus), P56658 (protein)
chain: MAQTPAFNKPKVELHVHLDGAIKPETILYYGRKRGIALPADTPEELQNIIGMDKPLSLPEFLAKFDYYMPAIAGCREAVKRIAYEFVEMKAKDGVVYVEVRYSPHLLANSKVEPIPWNQAEGDLTPDEVVSLVNQGLQEGERDFGVKVRSILCCMRHQPSWSSEVVELCKKYREQTVVAIDLAGDETIEGSSLFPGHVKAYAEAVKSGVHRTVHAGEVGSANVVKEAVDTLKTERLGHGYHTLEDATLYNRLRQENMHFEVCPWSSYLTGAWKPDTEHPVVRFKNDQVNYSLNTDDPLIFKSTLDTDYQMTKNEMGFTEEEFKRLNINAAKSSFLPEDEKKELLDLLYKAYGMPSPASAEQCL
Q: Which Km [1] does the source give for B1 here?
A: > 800 µM

Q: And the Km [2]?
A: 266 µM
